Test results reported in ChEMBL document CHEMBL1156783, “Synthesis, biological evaluation, X-ray structure, and pharmacokinetics of aminopyrimidine c-jun-N-terminal kinase (JNK) inhibitors” (J Med Chem, 2010).
The source made the active and inactive calls. The rule behind the calls is not given here.

Legend:
[1] = Inhibition of p38 kinase by time resolved fluorescence assay
Procedure, shortened: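 Commercial recombinant p38 in a homogeneous time-resolved fluorescence biochemical assay run per an earlier protocol. IC50 is the average of three or more experiments.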

Liver microsomes [2] = experiment: Metabolic stability in rat liver microsomes at 1 uM by LC-MS/MS analysis; assay type: ADME, Microsome
CYP2D6 = CYP2D6 (Homo sapiens, UniProt P10635); experiment: Inhibition of human CYP2D6 at 10 uM after 15 mins; assay type: ADME
[3] = AUC in Sprague-Dawley rat at 2 mg/kg, po; assay type: ADME, organism-based; parameters: dose 2 mg/kg, route oral; conditions: plasma
[4] = Cmax in Sprague-Dawley rat at 2 mg/kg, po; assay type: ADME, organism-based; parameters: dose 2 mg/kg, route oral; conditions: in vivo
[5] = Half life in Sprague-Dawley rat at 1 mg/kg, iv and 2 mg/kg, po; assay type: ADME, organism-based; conditions: in vivo
Procedure, shortened: (§1)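 Sprague-Dawley rats (n = 3) given 1 mg/kg i.v. and 2 mg/kg oral gavage. Blood was drawn into EDTA at 5, 15, 30 min and 1, 2, 4, 6, 8 h. Plasma proteins were precipitated with acetonitrile and drug was measured by LC-MS/MS. Cmax, AUC, t1/2, CL, Vd and oral bioavailability came from noncompartmental analysis.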

[6] = Volume of distribution in Sprague-Dawley rat at 1 mg/kg, iv and 2 mg/kg, po; assay type: ADME, organism-based; conditions: in vivo; procedure, shortened: as §1
Plasma [7] = experiment: Protein binding in dog plasma; assay type: ADME, cell-free, Canis lupus familiaris
CYP1A2 = molecular target: T1, CYP1A2 (Homo sapiens, UniProt P05177); experiment: Inhibition of human CYP1A2 at 10 uM after 15 mins; assay type: ADME
T1 sequence (P05177 whole entry): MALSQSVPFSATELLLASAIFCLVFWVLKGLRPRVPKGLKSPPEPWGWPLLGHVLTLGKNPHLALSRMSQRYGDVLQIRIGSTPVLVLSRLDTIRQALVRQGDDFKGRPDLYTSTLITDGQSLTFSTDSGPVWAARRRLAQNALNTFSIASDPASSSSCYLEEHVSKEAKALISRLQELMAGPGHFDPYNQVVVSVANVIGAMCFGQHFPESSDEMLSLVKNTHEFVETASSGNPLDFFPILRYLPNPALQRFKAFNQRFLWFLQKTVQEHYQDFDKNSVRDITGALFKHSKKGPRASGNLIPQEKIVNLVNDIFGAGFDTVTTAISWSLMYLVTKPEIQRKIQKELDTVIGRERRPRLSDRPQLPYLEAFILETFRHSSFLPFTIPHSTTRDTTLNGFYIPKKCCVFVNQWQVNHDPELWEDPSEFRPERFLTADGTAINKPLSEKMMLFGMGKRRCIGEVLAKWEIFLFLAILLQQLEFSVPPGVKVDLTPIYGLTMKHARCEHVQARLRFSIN

[8] = molecular target: Mitogen-activated protein kinase 8 (Homo sapiens, UniProt P45983); experiment: Inhibition of JNK1 by time resolved fluorescence assay
Plasma [9] = experiment: Protein binding in human plasma; assay type: ADME, cell-free
CYP3A4 = CYP3A4 (Homo sapiens, UniProt P08684); experiment: Inhibition of human CYP3A4 at 10 uM after 15 mins; assay type: ADME
Plasma [10] = experiment: Protein binding in rat plasma; assay type: ADME, cell-free
Plasma [11] = experiment: Protein binding in mouse plasma; assay type: ADME, cell-free
Rattus norvegicus = experiment: Oral bioavailability in Sprague-Dawley rat at 2 mg/kg; assay type: ADME, organism-based; conditions: in vivo; procedure, shortened: as §1
CYP2C9 = CYP2C9 (Homo sapiens, UniProt P11712); experiment: Inhibition of human CYP2C9 at 10 uM after 15 mins; assay type: ADME
[12] = Metabolic stability in mouse liver microsomes at 1 uM by LC-MS/MS analysis; assay type: ADME, Microsome
Plasma [13] = experiment: Protein binding in monkey plasma; assay type: ADME, cell-free, Macaca mulatta; conditions: rhesus monkey
Liver microsomes [14] = experiment: Metabolic stability in human liver microsomes at 1 uM by LC-MS/MS analysis; assay type: ADME, Microsome
[15] = Plasma clearance in Sprague-Dawley rat at 1 mg/kg, iv and 2 mg/kg, po; assay type: ADME, organism-based; procedure, shortened: as §1
[16] = molecular target: Mitogen-activated protein kinase 10 (Homo sapiens, UniProt P53779); experiment: Inhibition of JNK3 by time resolved fluorescence assay
[17] = Inhibition of c-jun phosphorylation in rat INS-1 cells; assay type: cell-based; conditions: INS1
[18] = molecular target: Mitogen-activated protein kinase kinase kinase 10 (Homo sapiens) (UniProt Q02779); experiment: Inhibition of MLK2 at 3 uM
Procedure, shortened: (§2)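 Counterscreen in a biochemical panel of 400 kinases. Each kinase was tested at a single inhibitor level of 3 μM, and percent inhibition was recorded.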

[19] = molecular target: Mitogen-activated protein kinase kinase kinase 2 (Homo sapiens) (UniProt Q9Y2U5); experiment: Inhibition of MAPK3K2 at 3 uM; procedure, shortened: as §2
[20] = molecular target: Mitogen-activated protein kinase kinase kinase 3 (Homo sapiens) (UniProt Q99759); experiment: Inhibition of MAPK3K3 at 3 uM; procedure, shortened: as §2
[21] = molecular target: Dual specificity mitogen-activated protein kinase kinase 4 (Homo sapiens) (UniProt P45985); experiment: Inhibition of MKK4 at 3 uM
[22] = molecular target: Mitogen-activated protein kinase kinase kinase 9 (Homo sapiens) (UniProt P80192); experiment: Inhibition of MLK1 at 3 uM; procedure, shortened: as §2
[23] = molecular target: Mitogen-activated protein kinase kinase kinase 4 (Homo sapiens) (UniProt Q9Y6R4); experiment: Inhibition of MAPK3K4 at 3 uM; procedure, shortened: as §2
[24] = molecular target: Mitogen-activated protein kinase kinase kinase 1 (Homo sapiens) (UniProt Q13233); experiment: Inhibition of MAPK3K1 at 3 uM; procedure, shortened: as §2
[25] = molecular target: Mitogen-activated protein kinase kinase kinase 5 (Homo sapiens) (UniProt Q99683); experiment: Inhibition of ASK1 at 3 uM
[26] = Inhibition of streptozotocin-induced H2O2 production in rat INS1(823/13) cells treated 30 mins before streptozotocin challenge measured after 4 hrs; assay type: functional, cell-based
Procedure, shortened: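 Rat insulinoma INS1 823/13 cells in RPMI 1640 with 10% FBS were plated and left overnight at 37 °C. Compound in DMSO was added 30 min before 4 mM STZ and kept through 4 h of STZ at 37 °C. Cells were loaded with 5 μM CM-H2DCFDA for 1 h, and fluorescence was read at 495/525 nm. Signal was normalized to STZ alone. A 12-point curve was fitted by four-parameter regression over four biological replicates run in duplicate.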

[27] = molecular target: Mitogen-activated protein kinase kinase kinase 11 (Homo sapiens) (UniProt Q16584); experiment: Inhibition of MLK3 at 3 uM; procedure, shortened: as §2
[28] = molecular target: Dual specificity mitogen-activated protein kinase kinase 7 (Homo sapiens) (UniProt O14733); experiment: Inhibition of MKK7 at 3 uM
[29] = Selectivity ratio of IC50 for JNK1 over IC50 for p38 kinase
[30] = Selectivity ratio of IC50 for JNK3 over IC50 for p38 kinase
Jurkat = experiment: Inhibition of IL-2 release in human Jurkat cells at 10 uM; assay type: functional

Chain of Mitogen-activated protein kinase 10 (P53779 whole entry): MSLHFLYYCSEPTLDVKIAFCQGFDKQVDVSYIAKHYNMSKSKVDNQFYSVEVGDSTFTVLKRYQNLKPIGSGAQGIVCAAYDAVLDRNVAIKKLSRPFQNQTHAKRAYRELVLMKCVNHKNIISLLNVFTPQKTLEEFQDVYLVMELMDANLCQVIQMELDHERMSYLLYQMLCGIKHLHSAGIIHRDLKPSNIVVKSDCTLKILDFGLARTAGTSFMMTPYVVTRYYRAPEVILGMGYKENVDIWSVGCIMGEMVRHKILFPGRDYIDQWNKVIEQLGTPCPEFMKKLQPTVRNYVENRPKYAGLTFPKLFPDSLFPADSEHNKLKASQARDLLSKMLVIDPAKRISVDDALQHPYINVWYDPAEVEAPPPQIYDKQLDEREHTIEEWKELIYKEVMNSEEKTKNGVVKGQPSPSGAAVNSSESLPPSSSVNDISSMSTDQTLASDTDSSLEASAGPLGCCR
Chain of Mitogen-activated protein kinase 8 (P45983 whole entry): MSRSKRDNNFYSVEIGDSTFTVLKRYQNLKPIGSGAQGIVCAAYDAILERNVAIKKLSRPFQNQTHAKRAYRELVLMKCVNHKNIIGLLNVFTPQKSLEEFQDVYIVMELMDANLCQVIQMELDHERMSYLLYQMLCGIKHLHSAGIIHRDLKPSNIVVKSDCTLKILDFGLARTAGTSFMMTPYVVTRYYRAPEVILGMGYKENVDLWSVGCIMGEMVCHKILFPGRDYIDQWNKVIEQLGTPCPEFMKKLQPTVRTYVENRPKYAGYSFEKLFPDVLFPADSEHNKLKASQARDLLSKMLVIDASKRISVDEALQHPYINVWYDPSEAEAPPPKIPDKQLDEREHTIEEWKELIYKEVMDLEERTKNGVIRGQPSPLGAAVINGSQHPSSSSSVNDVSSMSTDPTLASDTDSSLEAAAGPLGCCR
Chain of CYP2C9 (P11712 whole entry): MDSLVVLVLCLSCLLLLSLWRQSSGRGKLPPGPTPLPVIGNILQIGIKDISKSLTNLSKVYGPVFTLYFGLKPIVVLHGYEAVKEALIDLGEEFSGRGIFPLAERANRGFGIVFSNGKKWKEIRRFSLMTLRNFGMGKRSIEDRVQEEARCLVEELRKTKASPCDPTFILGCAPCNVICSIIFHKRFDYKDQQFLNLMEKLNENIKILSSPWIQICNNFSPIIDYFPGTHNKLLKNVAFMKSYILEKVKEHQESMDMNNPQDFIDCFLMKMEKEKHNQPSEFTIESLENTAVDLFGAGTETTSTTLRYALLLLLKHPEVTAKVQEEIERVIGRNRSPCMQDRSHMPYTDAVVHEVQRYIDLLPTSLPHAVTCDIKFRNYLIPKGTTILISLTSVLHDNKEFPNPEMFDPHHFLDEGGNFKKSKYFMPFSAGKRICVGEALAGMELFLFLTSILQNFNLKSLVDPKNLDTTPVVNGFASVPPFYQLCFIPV
Chain of CYP3A4 (P08684 whole entry): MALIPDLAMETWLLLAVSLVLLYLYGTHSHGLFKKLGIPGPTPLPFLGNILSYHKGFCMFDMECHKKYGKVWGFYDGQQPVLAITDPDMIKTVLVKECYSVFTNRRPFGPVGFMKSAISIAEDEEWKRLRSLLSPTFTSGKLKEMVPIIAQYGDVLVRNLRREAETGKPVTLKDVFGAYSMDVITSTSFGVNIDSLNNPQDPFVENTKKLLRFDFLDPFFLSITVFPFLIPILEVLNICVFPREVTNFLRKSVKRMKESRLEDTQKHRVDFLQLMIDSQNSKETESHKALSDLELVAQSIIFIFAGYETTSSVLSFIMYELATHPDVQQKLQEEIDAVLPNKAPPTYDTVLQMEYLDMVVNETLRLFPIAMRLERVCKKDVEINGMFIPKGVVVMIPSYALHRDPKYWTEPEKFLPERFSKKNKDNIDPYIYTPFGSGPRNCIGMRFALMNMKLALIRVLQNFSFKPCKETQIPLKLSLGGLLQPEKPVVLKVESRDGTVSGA
Chain of CYP2D6 (P10635 whole entry): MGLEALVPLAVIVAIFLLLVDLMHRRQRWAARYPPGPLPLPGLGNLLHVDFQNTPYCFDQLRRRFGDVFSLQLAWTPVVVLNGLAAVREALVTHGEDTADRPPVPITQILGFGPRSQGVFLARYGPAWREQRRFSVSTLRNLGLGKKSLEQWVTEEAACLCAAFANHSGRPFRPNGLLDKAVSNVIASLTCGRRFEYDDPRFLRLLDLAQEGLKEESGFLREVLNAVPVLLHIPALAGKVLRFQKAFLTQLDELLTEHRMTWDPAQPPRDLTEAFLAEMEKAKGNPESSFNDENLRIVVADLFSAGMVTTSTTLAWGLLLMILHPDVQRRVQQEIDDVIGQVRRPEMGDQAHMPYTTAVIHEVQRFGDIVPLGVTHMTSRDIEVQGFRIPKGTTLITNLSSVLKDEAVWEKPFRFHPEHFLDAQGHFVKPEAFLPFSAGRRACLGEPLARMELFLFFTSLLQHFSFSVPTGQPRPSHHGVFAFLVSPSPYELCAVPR
Chain of Mitogen-activated protein kinase kinase kinase 4 (Homo sapiens) (Q9Y6R4 whole entry): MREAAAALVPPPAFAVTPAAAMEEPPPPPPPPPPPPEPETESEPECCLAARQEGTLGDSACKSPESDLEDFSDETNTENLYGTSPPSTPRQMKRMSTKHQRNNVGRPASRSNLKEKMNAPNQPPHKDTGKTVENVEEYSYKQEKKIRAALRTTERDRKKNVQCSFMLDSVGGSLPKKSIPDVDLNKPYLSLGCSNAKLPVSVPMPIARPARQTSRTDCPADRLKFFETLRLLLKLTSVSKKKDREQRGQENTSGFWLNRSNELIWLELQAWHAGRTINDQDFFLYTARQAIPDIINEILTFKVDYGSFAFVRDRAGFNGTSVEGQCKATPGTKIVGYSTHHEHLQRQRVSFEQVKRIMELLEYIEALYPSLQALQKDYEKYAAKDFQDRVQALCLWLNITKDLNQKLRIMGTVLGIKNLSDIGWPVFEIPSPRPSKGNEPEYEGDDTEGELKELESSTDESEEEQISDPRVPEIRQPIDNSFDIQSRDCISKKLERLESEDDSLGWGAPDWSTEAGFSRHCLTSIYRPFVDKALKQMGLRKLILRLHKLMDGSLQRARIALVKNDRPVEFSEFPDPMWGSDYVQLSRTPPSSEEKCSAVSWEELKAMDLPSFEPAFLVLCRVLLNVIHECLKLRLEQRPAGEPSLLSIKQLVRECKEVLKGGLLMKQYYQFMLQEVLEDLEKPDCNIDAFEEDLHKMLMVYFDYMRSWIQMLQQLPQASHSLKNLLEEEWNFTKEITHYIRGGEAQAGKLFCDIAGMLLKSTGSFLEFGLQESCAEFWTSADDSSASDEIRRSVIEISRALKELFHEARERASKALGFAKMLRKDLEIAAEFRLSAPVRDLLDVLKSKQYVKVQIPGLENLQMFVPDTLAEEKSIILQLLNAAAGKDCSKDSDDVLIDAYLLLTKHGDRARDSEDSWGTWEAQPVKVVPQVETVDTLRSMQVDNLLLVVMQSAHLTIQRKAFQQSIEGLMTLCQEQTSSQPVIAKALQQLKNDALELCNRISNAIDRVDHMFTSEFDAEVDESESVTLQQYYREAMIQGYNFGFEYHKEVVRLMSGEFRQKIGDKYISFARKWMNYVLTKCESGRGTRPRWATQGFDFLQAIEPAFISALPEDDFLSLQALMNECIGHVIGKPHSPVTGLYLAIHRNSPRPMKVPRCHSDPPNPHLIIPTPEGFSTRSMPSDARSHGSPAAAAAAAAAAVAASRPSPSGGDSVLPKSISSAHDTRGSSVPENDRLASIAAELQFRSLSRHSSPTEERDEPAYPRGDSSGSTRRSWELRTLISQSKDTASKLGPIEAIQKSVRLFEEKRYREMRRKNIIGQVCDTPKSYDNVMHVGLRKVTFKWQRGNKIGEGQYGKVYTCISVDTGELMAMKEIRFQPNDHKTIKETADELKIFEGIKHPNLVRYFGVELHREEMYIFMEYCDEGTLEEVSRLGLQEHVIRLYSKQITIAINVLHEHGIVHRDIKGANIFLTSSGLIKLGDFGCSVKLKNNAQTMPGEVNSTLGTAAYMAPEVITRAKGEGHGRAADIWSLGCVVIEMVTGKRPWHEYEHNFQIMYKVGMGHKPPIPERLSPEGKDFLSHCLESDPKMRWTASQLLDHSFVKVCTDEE
Chain of Dual specificity mitogen-activated protein kinase kinase 4 (Homo sapiens) (P45985 whole entry): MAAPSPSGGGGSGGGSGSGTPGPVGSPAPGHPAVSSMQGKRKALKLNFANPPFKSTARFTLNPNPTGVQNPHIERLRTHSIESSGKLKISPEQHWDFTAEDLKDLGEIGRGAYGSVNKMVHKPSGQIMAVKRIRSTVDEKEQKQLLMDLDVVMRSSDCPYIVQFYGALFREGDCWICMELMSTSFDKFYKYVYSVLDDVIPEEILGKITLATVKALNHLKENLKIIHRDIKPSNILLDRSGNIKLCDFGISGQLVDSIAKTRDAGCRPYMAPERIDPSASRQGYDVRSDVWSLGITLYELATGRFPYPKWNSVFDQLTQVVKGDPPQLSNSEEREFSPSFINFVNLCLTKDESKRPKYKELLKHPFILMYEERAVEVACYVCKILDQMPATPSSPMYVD
Chain of Dual specificity mitogen-activated protein kinase kinase 7 (Homo sapiens) (O14733 whole entry): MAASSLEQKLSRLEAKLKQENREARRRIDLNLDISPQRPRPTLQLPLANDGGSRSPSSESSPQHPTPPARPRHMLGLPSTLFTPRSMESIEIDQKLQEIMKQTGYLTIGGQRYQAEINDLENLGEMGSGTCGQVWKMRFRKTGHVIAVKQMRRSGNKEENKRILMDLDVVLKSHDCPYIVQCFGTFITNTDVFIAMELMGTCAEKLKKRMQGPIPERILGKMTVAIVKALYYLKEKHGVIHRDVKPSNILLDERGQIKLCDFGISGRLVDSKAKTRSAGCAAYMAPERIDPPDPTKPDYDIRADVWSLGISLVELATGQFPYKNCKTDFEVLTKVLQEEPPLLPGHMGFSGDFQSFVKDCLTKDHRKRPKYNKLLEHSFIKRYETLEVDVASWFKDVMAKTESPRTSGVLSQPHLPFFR

SMILES	IC50 [1]	Stability (Liver microsomes [2])	inhibition at 0.25 h, 10 µM (CYP2D6)	AUC [3]	Cmax [4]	half-life [5]	Vd [6]	inhibition at 0.25 h, 10 µM (CYP1A2)	IC50 [8]	inhibition at 0.25 h, 10 µM (CYP3A4)	F (Rattus norvegicus)	inhibition at 0.25 h, 10 µM (CYP2C9)	Stability [12]	Stability (Liver microsomes [14])	clearance [15]	IC50 [16]	IC50 [17]	other results
CS(=O)(=O)Nc1ccc(-c2ccnc(Nc3ccc(S(N)(=O)=O)cc3)n2)cc1	> 20000 nM	–	–	–	–	–	–	–	–	–	–	–	–	–	–	–	–	–
Fc1cc(-c2ccnc(Nc3ccc(-n4cnc(N5CCOCC5)n4)cc3)n2)cc(N2CCOCC2)c1	–	41 min	4%	1.4 µM·h	300 nM	2.4 h	2.5 L/kg	70%	99 nM	89%	45%	75%	21 min	26 min	20 mL/min/kg	–	–	PPB (Plasma [7]): 96%; PPB (Plasma [9]): 92%; PPB (Plasma [10]): 98%; PPB (Plasma [11]): 92%; PPB (Plasma [13]): 96%
CN1CCN(c2ncn(-c3ccc(Nc4nccc(-c5cc(F)cc(N6CCOCC6)c5)n4)cc3)n2)CC1	> 20000 nM	–	–	–	–	–	–	–	102 nM	–	–	–	–	–	–	133 nM	260 nM	–
Fc1cc(-c2cc[nH]/c(=N/c3ccc(-n4cnc(N5CCOCC5)n4)cc3)n2)cc(N2CCOCC2)c1	> 20000 nM	–	–	–	–	–	–	–	–	–	–	–	–	–	–	–	54 nM	Activity [18]: inactive; Activity [19]: inactive; Activity [20]: inactive; Activity [21]: inactive; Activity [22]: inactive; Activity [23]: inactive; Activity [24]: inactive; Activity [25]: inactive; IC50 [26]: 0.81 nM; Activity [27]: inactive; Activity [28]: inactive
N#Cc1cc(-c2ccnc(Nc3ccc(-n4cnc(-c5ccccn5)n4)cc3)n2)cc(N2CCOCC2)c1	> 20000 nM	47 min	-4%	5.9 µM·h	500 nM	3 h	0.6 L/kg	15%	39 nM	33%	27%	-2%	51 min	29 min	3 mL/min/kg	79 nM	–	–
NC(=O)c1ccc(Nc2nccc(-c3ccccc3)n2)cc1	> 20000 nM	–	–	–	–	–	–	–	–	–	–	–	–	–	–	–	–	–
Cc1ncn(-c2ccc(Nc3nccc(-c4cc(C#N)cc(N5CCOCC5)c4)n3)cc2)n1	> 20000 nM	–	–	–	–	–	–	–	54 nM	–	–	–	–	–	–	79 nM	89 nM	Ratio IC50 [29]: > 135; Ratio IC50 [30]: > 135
c1cc(-c2ccnc(Nc3ccc(-n4ccnn4)cc3)n2)cc(N2CCOCC2)c1	> 20000 nM	–	–	–	–	–	–	–	123 nM	–	–	–	–	–	–	365 nM	–	–
Cn1nnc(-c2ccc(Nc3nccc(-c4cc(C#N)cc(N5CCOCC5)c4)n3)cc2)n1	> 20000 nM	11 min	10%	0.24 µM·h	70 nM	1.9 h	3.3 L/kg	-1%	45 nM	15%	14%	7%	26 min	17 min	44 mL/min/kg	140 nM	–	–
N#C/C(=C1/Nc2ccccc2S1)c1ccnc(NCCc2cccnc2)n1	–	–	–	–	–	–	–	–	–	–	–	–	–	–	–	–	–	inhibition at 10 µM (Jurkat): 90%
c1cncc(-c2ncn(-c3ccc(Nc4nccc(-c5cccc(N6CCOCC6)c5)n4)cc3)n2)c1	> 20000 nM	–	–	–	–	–	–	–	97 nM	–	–	–	–	–	–	–	–	–
Cc1ncn(-c2ccc(Nc3nccc(-c4cccc(N5CCOCC5)c4)n3)cc2)n1	> 20000 nM	17 min	4%	2 µM·h	950 nM	0.8 h	0.4 L/kg	39%	113 nM	48%	25%	43%	5 min	18 min	10 mL/min/kg	390 nM	281 nM	–
CS(=O)(=O)Nc1ccc(-c2ccnc(Nc3ccc(-n4ccnn4)cc3)n2)cc1	> 20000 nM	–	–	–	–	–	–	–	16 nM	–	–	–	–	–	–	4 nM	210 nM	–
